The source made the active and inactive calls. The rule behind the calls is not given here.
Experiments:
[1] = (§1) Inhibition of BPAO after 20 mins by benzylamine assay; parameters: species or system Bos taurus
Method in brief: (§2)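 Bovine plasma amine oxidase (~1 μM) preincubated with varying inhibitor concentrations at 30 °C in 50 mM sodium phosphate, pH 7.2. Aliquots taken over time were assayed for residual activity by the benzylamine assay, with benzaldehyde formation followed at 250 nm. The value is the concentration giving 50% inactivation at a fixed 20 min.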

Bos taurus [2] = species: Bos taurus; assay: Ratio of kinact to Ki for BPAO
Method in brief: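 Inactivation of ~1 μM BPAO by varying inhibitor concentrations, at 30 °C in 50 mM sodium phosphate, pH 7.2. Residual activity in time aliquots was read by benzylamine oxidation (benzaldehyde, 250 nm). Log activity versus time gave pseudo-first-order rates, and kinact and Ki were obtained from Kitz–Wilson plots.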

Bos taurus [3] = species: Bos taurus; assay: Inhibition of BPAO assessed as redox cycling activity by NBT assay
Method in brief: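 BPAO was inactivated by preincubation with inhibitor in 50 mM sodium phosphate, pH 7.2. The inactivated preparations were then tested for TPQ cofactor redox cycling by the standard sodium glycinate nitroblue tetrazolium staining assay.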

Bos taurus [4] = species: Bos taurus; assay: as §1; method in brief: as §2

| SMILES | IC50 [1] [µM] | Ratio (Bos taurus [2]) [mM⁻¹ min⁻¹] | Activity (Bos taurus [3]) | Ki [1] [µM] | Kinact (Bos taurus [4]) [min⁻¹] |
| --- | --- | --- | --- | --- | --- |
| C1=C(c2cccnc2)CNC1 | 1.5 | 24 |  |  |  |
| C1=C(c2ccncc2)CNC1 | 50 | 1.2 | Active | 76 | 0.091 |
| C1=C(c2ccccn2)CNC1 | 0.75 | 65 |  |  |  |

Other lines, results leading:

| IC50 [1] [µM] | Ratio (Bos taurus [2]) [mM⁻¹ min⁻¹] | Activity (Bos taurus [3]) | Ki [1] [µM] | Kinact (Bos taurus [4]) [min⁻¹] | SMILES |
| --- | --- | --- | --- | --- | --- |
| 2.7 | 13 |  |  |  | C1=C(c2ccc3ccccc3n2)CNC1 |
| 6.1 | 6 | Active |  |  | Fc1c(F)c(F)c(C2=CCNC2)c(F)c1F |
| > 1000 |  |  |  |  | C[n+]1ccc(C2=CCNC2)cc1 |
| 500 |  |  |  |  | C[n+]1cccc(C2=CCNC2)c1 |
| 0.86 | 40 | Active |  |  | C1=C(c2nccc3ccccc23)CNC1 |

— ChEMBL document CHEMBL1139049, “Highly potent 3-pyrroline mechanism-based inhibitors of bovine plasma amine oxidase and mass spectrometric confirmation of cofactor derivatization” (Bioorg Med Chem, 2007)
